Laboratory results from ChEMBL document CHEMBL4513216, “Probing the Open Global Health Chemical Diversity Library for Multistage-Active Starting Points for Next-Generation Antimalarials” (ACS Infect Dis, 2020).

Experiment: Toxicity liver stage against HepG2, at 10uM
Type: cell-based
Set-up: test concentration 10 uM, cell line HepG2-A16-CD81EGFP
Details: human, HepG2-A16-CD81EGFP cells; read-out: INHIBITION
Procedure, shortened: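 Uninfected HepG2-A16-CD81EGFP cells, 3 × 10^3 per well, 1536-well, plated on prespotted compound at 10 μM final, parasite-free screening media added to match infected plates; puromycin 10 μM positive, DMSO 0.5% negative; run in parallel with 48 h PbLuc assay at 37 °C, 5% CO2; viability by CellTiter-Glo luminescence, normalized to controls.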

SMILES | cytotoxicity at 10 µM [%]
CN1C(=O)CC(C(=O)O)C12CCN(Cc1ccc(F)cc1Cl)CC2 (stereo unspecified) | -4.88
CN(C)S(=O)(=O)N1CCN(c2ccnc(N3CCCC3)n2)CC1 | -13.3
CC(=O)N1CCC(Nc2ccc(Br)cc2C#N)C1 (stereo unspecified) | 2.5
Cc1cc(CN(C)C(=O)NCc2ccnc(N(C)C)c2)no1 | 5.85
CS(=O)(=O)N[C@@H]1CCN(Cc2ccncc2)[C@H]1Cc1cccnc1 | -79.7
Cn1cnc2cc(C(=O)N3CCC(c4ccccc4C(=O)O)C3)cnc21 (stereo unspecified) | -8.98
COc1cnc(CSc2nnc(C)s2)cc1OCC(N)=O | 8.52
CCOc1cc(CNC(C)c2sccc2C)ccn1 (stereo unspecified) | -8.14
COc1cc(C2(C(=O)NC3CCN(C4CC4)CC3)CC2)ccc1C | 5.16
N#Cc1ccc(NCC(=O)Nc2ncn(Cc3cccnc3)n2)cc1 | 7.65
Cc1cc(C)n(CC(C)NC(=O)C(C)(C)c2ccccc2F)n1 (stereo unspecified) | -2.58
COc1cccc2c1OCC(Cc1ccc(N)nc1C)C2 (stereo unspecified) | 3.29
O=C(CSc1nc2c(cnn2CCO)c(=O)[nH]1)N1CCCCCC1 | -15.4
CCOc1ccc(OCc2nc3c(c(=O)[nH]2)CCNC3)cc1 | 8.55
Cc1nnc(N2CC[C@@H](OCC3CC3)[C@@H](Cc3ccccc3)C2)s1 | 14.4
N#Cc1ccc(CN2CCC(c3ccnn3CCO)CC2)cc1 | -1.72
CCN(CC)Cc1cn2c(n1)CN(C1CCOC1)CC2 (stereo unspecified) | 4.12
CC(CNC(=O)c1ccc(F)cc1Cl)N1CCCC1 (stereo unspecified) | 14.4
CSc1nccc(N2CCC(NCc3ccc4c(c3)OCO4)CC2)n1 | -3.4
CCS(=O)(=O)CC(=O)NC(c1ccccc1)C1CCCC1 (stereo unspecified) | -137
O=C(c1cc[nH]n1)N(Cc1ccc(F)cc1)CC1CC1 | -10.8
CC(=O)N1CC[C@H]2OCC[C@@]2(C(=O)NCCc2ccccn2)C1 | 6
O=C(c1ccc[nH]1)N1CCOCC2(CCN(C3CCOCC3)C2)C1 (stereo unspecified) | 10.7

SMILES | cytotoxicity at 10 µM [%]
Cc1ccc(C(=O)N2CCC3(CC2)CN(c2ccccn2)CCO3)cc1 | -75.4
Cc1ccccc1OCCN1CCCC(c2cc(C(N)=O)[nH]n2)C1 (stereo unspecified) | -14.3
CC(=O)N(C)CC(=O)NC(C)c1ccc(OCCC(C)C)cc1 (stereo unspecified) | 8.59
CCc1ncncc1C(=O)N1CCN(Cc2c(C)noc2C)CC1 | -13.8
Cc1cccc(C(=O)N(CC(=O)O)CC(C)C)c1 | -14.3
OC(COCc1ccccc1Cl)CN1CC(n2cccn2)C1 (stereo unspecified) | -7.7
CN(C)c1ncc(-c2ccc(C(N)=O)cc2)c(C2CNCCO2)n1 (stereo unspecified) | -1.42
Cc1n[nH]cc1CNC1(Cc2ccc(Br)cc2)CCCCC1 | 14.1
CCCN1CCC(CC(=O)N[C@H](C(=O)O)c2cccc(F)c2F)CC1 | 3.78
O=C1CCCC2=Nc3nonc3NC(c3cc(Cl)ccc3F)C12 (stereo unspecified) | 35.5
CC1CN(C)c2ccccc2CN1C(=O)c1ccc[nH]1 (stereo unspecified) | -28.4
COc1cc2ccn(CCS(C)(=O)=O)c(=O)c2cc1F | 18.5
COCC(=O)N1CCO[C@H]2[C@H](OCc3cccnc3)CC[C@@H]21 | -2.01
COc1ccc(Cl)cc1CC(=O)N1CCN(CC(C)(C)O)CC1 | -4.21
N#Cc1cc2c(nc1SCc1cc(O)nc(O)n1)CCCC2 | -3.94
Cc1noc(C)c1CN(C)C(=O)Nc1cnn(CC2CCCO2)c1 (stereo unspecified) | -2.77
O=c1cc(Cn2cncn2)nc2n1CCCN(Cc1ccc(F)cc1)C2 | 4.43
CCCn1nnnc1CSc1nccn1Cc1ccccn1 | 6.24
Cc1ccsc1CN(Cc1ncccc1C(=O)O)C1CC1 | -5.8
CC(O)CN1CCN(C(=O)c2ccnc(N(C)C)c2)CC1 (stereo unspecified) | 4.37
CC(c1ccc(-c2cnc(N)nc2)cc1)N1CCOCC1 (stereo unspecified) | 1.97
COc1cccc2c1OCC(C(=O)N1CCN(CCS(C)(=O)=O)CC1)C2 (stereo unspecified) | 1.28
CCOCC(=O)Nc1cccc(Oc2ccccn2)c1 | -2.41

SMILES | cytotoxicity at 10 µM [%]
Cc1csc(NC(=O)C(C)Oc2ccc3c(c2)OCO3)n1 (stereo unspecified) | 8.06
Cc1cc(C)cc(C(=O)N2CCN(C(=O)N(C)C)CC2(C)C)c1 | 1.98
COCC1CN(C(=O)Cc2cccs2)Cc2c1cnn2C (stereo unspecified) | -65.6
CS(=O)(=O)N1CCc2ccc(=O)n(CCN3CCCC3)c2CC1 | 0.108
O=C(NCCCc1ccccn1)c1cn(CCN2CCNCC2)nn1 | -3.54
Cc1nn(C)cc1C(=O)Nc1cccc(CN2CCC(CO)CC2)c1 | -10.2
Cc1nc(N(C)CCCc2nccn2C)c2nc(C)oc2n1 | 5.82
COCCCN(C)C(=O)Cn1cccc(OC)c1=O | 7.52
CCCn1nccc1S(=O)(=O)N1CCC2(CCCN(C(C)C)C2=O)C1 (stereo unspecified) | 5.96
CN(C)[C@@H]1CN(Cc2ccccc2O)C[C@H]1c1cn(C)c2ccccc12 | 6.6
CS(=O)(=O)N1CCOC2(CCCN(c3ncc(F)cn3)C2)C1 (stereo unspecified) | 5.98
Cc1cc(C)cc(CN2CCN(Cc3cccc(CCN)c3)CC2=O)c1 | -18.3
CCOc1cc(=O)n2c(c1C(=O)OCc1ccc(F)cc1)CCCC2 | 3.51
OC1(CNCc2ccc(F)c(C(F)(F)F)c2)CCSCC1 | 5.1
Cc1ccccc1C(=O)N1CCC2(CCC(C(=O)NCC3CC3)O2)CC1 (stereo unspecified) | -3.28
COc1ccc(F)c(CN2CCCC3(CCN(S(C)(=O)=O)C3)C2)c1 (stereo unspecified) | -2.93
Cc1cnn(CC2CCCN2C(=O)Cc2ccc3c(c2)CCO3)c1 (stereo unspecified) | -144
Cc1noc(C)c1CN1C[C@H](OCc2ccncc2)[C@H]2OCCC[C@H]21 | 9.98
COc1ccc(NC(=O)NCC(C)N2CCc3ccccc32)cc1 (stereo unspecified) | -2.42
Cc1[nH]ncc1CCCNC(=O)Nc1ccc2c(c1)OC1(CCCC1)O2 | 18.6
Cc1[nH]c2ccccc2c1-c1ccnc(N[C@@H](CO)C(C)C)n1 | -4.19
CN1CCC(N(CCc2ccccc2)C(=O)c2ccc(C#N)cc2)CC1 | -2.37
Cc1ccc(N2CCO[C@H]3[C@H](OCC(=O)N4CCCC4)CC[C@@H]32)cc1 | -1.03

SMILES | cytotoxicity at 10 µM [%]
CC(C)c1ncc(S(C)(=O)=O)c(C2CCCNC2)n1 (stereo unspecified) | -1.34
CN(C1CCCC1)C(C)(C)C(=O)NCCNC(N)=O | -46.3
Cc1ccc(CNC(C)c2ccc(OCC(=O)NC3CC3)cc2)o1 (stereo unspecified) | 2.07
O=C(NCCNc1ncccn1)C1CCN(C(=O)NC2CC2)CC1 | -14.5
c1csc(CN2CCCN(c3ccc(Cn4ccnc4)cn3)CC2)c1 | -18.2
O=C(Nc1cccnc1)c1nn(C2CCS(=O)(=O)C2)c2c1CCCC2 (stereo unspecified) | 7.41
Cn1cnc2c1C(COCc1cccnc1)N(Cc1nccs1)CC2 (stereo unspecified) | 10.5
COc1ccc(S(=O)(=O)NCCCc2ccc(N(C)C)cc2)cc1Cl | -0.399
CC(=O)NCC(=O)N1CCN(Cc2cccnc2)c2ncccc2C1 | -114
CC(C)c1nc(C2CCCN2Cc2nnc(C3CCC3)o2)no1 (stereo unspecified) | -15.6
CSc1ccc(C(=O)N2CC(=O)N(Cc3ccccc3)CC(O)C2)cc1 (stereo unspecified) | -0.426
COc1c[nH]c(C(=O)N2CCN(c3cccc(Cl)c3)CC2)cc1=O | -1
CC(C)Nc1ncnc2c1CCN(C(=O)[C@H]1CCCO1)CC2 | -0.685
CCCC(=O)N1CCOC2(COCCN(CC(=O)NC)C2)C1 (stereo unspecified) | -3.58
CCCc1nnc2sc(C3CCN(CCOC)CC3)nn12 | 6.76
COc1ccc2c(c1)OCC(Cc1ccnc(N)n1)C2 (stereo unspecified) | -0.651
CC(C)c1nnc2n1CCN(C(=O)c1ccc(Cn3cccc3)cc1)C2 | -4.28
O=S(=O)(C1CC1)N1CCCC2(COCCN(c3nncs3)C2)C1 (stereo unspecified) | 5.22
COCc1noc(CCNC(=O)c2cc(C)c(C)[nH]c2=O)n1 | -4.71
COc1ccccc1C1(CNc2snc(Cl)c2C#N)CCOCC1 | 10.2
CC(C)(C)OC(=O)Cn1cccc(S(=O)(=O)N2CCCCCC2)c1=O | -2.28
Cc1ccc(S(=O)(=O)N2CCC(S(C)(=O)=O)CC2)cc1C | 2.59
COc1ccc(CN(C)CC(=O)NC2(C)CCS(=O)(=O)C2)cc1F (stereo unspecified) | 7.44

SMILES | cytotoxicity at 10 µM [%]
Cc1c(C(=O)O)sc2nc(Cc3ccccc3)nc(N)c12 | -0.924
O=C1CC[C@H]2[C@H](CCN2C(=O)C2CCCO2)N1Cc1ccncc1 (stereo partly specified) | 0.898
CC(C)N1[C@H](Cn2cccn2)C[C@@H]2CN(C3CCOCC3)CC[C@@H]21 | 3.92
O=C(c1ccno1)N1CCC2(CC1)C(=O)N(CC1CC1)c1ccccc12 | 7.85
COc1ccc(-c2ccnc3c2C(=O)CCC3)cc1 | 6.09
Cn1cc(-c2cc(-c3cnn(C)c3)n(CC(=O)NC3CC3)n2)cn1 | 2.94
Cc1noc(C)c1CN1C[C@H](OCC2CCN(C)CC2)[C@H]2COC[C@H]21 | -4.49
Cc1nn(C)c(N(C)C)c1CNCCC(=O)NC1CCCCC1 | -13.4
Cc1ccsc1[C@@H]1CCN(C(=O)CCC(=O)N2CCCCCC2)C[C@H]1O | -1.72
CC(C)c1nn(C)cc1CNCc1ccnc(N(C)C)c1 | -0.431
Cc1nc(NC(=O)NCc2cccnc2NCCN(C)C)sc1C | 4.51
CNc1cc(C)nc(C2COCCN2Cc2csc(C)n2)n1 (stereo unspecified) | 1.45
CC(CN1CCOC1=O)NC(=O)c1ccccc1Oc1ccccc1 (stereo unspecified) | 1.2
Cc1cc(-c2cnc(NC3CCCC3)nc2-c2ccco2)on1 | -7.56
CCC(=O)Nc1nnc(CCCOc2ccccc2)s1 | -0.834
CN1CCCc2sc(C(=O)NC3CC3)nc21 | -149
C1CN(CCN2CCOCC2)CCN1 | -11.5
CN(C)c1nc(NCCc2cnccn2)ncc1F | 5.56
COc1ccccc1OC1(C(=O)O)CCN(c2nc(C)cnc2C)CC1 | -13.6
